For this assay, the target named is T1, P450BM3 variant V-H10(R47C,A87I) (Priestia megaterium, UniProt P14779, A181T/A185V/A198V/A291V/E253G/F206C/F88I/H237Q/L354V/P143S/R256S/R48C/S227R/T176I/V79N).
T1 sequence (P14779 1-1049 R48C/V79N/F88I/P143S/T176I/A181T/A185V/A198V/F206C/S227R/H237Q/E253G/R256S/A291V/L354V): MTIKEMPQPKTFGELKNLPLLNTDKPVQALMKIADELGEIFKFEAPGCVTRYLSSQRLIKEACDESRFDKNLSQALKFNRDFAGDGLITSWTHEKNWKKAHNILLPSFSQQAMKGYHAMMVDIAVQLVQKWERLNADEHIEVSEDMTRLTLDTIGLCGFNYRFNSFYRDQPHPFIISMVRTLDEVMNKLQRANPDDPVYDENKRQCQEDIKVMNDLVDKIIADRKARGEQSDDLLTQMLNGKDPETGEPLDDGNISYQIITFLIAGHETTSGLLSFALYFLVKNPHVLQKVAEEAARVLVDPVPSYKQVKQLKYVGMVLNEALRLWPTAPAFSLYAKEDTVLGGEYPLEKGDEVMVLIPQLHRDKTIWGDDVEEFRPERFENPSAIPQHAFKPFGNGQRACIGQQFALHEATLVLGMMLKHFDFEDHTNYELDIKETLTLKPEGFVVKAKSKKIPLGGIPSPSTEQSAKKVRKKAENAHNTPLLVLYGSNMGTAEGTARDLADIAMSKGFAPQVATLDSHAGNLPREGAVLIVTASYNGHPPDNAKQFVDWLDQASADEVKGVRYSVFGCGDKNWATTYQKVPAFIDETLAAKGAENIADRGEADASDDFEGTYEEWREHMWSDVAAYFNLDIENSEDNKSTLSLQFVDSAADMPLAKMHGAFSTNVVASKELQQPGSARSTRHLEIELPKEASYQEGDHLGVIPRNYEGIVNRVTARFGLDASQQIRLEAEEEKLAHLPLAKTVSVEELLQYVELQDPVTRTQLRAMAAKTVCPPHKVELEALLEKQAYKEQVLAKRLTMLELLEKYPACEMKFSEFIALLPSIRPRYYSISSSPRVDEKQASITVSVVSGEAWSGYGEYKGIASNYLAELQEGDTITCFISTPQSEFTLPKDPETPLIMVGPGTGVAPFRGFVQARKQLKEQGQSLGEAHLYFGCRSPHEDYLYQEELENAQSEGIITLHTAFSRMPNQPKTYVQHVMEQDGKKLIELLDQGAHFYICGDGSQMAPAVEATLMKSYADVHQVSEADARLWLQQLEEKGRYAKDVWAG
Nature of the assay: Heme spin shift binding of MCL to P450 variant V-H10. The arrangement: species or system Bacillus megaterium. In outline: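 Purified P450 (3 μM) in 50 mM or 1 M potassium phosphate, pH 8.0, titrated with test compound (5–2000 μM) from a 50 mM ethanol stock. Difference spectra (350–500 nm) were recorded at each step. Absorbance change at 390/420 nm (high/low spin) was fitted to a 1:1 binding model for KD. At least triplicate, room temperature.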

For one compound, Kd results are on record in article PMC8161485 (ACS Central Science, 2021).

Structures are written as SMILES.

As a reminder, the Kd is the constant that tells how readily two partners part at equilibrium. With `C=C1C(=O)O[C@H]2[C@H]1CCC(C)=C1CC[C@@](C)(O)[C@@H]12` [MCL, micheliolide], the Kd reads like this: (50 mM KPi pH 8.0, room temperature) 365 ± 53 µM; (1 M KPi buffer (pH 8.0)) 128 µM.
